Experiment [1] relates to L1210. Put plainly: Inhibition of [3H]thymidine uptake in L1210 cells. It counts as functional, cell-based. As to conditions: Mus musculus. The procedure, abridged: (§1)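 ³H-thymidine uptake into L1210 leukaemia cells measured by a modified rapid-mixing technique with inhibitor-stop. Values are mean ± SD of three or more separate determinations. IC50 is interpolated from concentration–inhibition curves.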

Experiment [2] relates to L1210. Put plainly: Inhibition of [3H]thymidine uptake in L1210 cells at 10 uM. The experiment is classed as functional. As to conditions: Mus musculus. In short, it runs like this:
as §1

Experiment [3] deals with L1210. Put plainly: Inhibition of [3H]thymidine uptake in L1210 cells at 1 uM. The experiment is classed as functional. Conditions: Mus musculus. In short, it runs like this: as §1
In experiment [4] the test system is L1210. Put plainly: Compound was tested for the inhibition of [3H]thymidine uptake in L1210 cells at 100 uM. As to conditions: Mus musculus. It counts as functional. In short, it runs like this: as §1
The test system of experiment [5] is L1210. Put plainly: Tested for the reduction in inhibition of [3H]thymidine uptake in L1210 cells in the presence of 5 mg/mL human AGP. The experiment is classed as functional, Mus musculus. In short, it runs like this: (§2)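 Rapid-mixing, inhibitor-stop ³H-thymidine uptake into L1210 leukaemia cells run with 5 mg/mL human AGP present. Values are mean ± SD of three or more separate determinations. Significance of the difference from inhibition without AGP is taken at p ≤ 0.05.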

Experiment [6] relates to L1210. Put plainly: Inhibition of [3H]thymidine uptake in L1210 cells in the presence of 5 mg/mL human AGP at 1 uM. It counts as functional, Mus musculus. The procedure, abridged: as §2

Several values for one entry are separate records, joined by “and”; a condition that tells them apart may be missing. Equal entries are not always repeated. Activity calls are given as the source filed them. The rule behind the calls is not given here.

As usually defined, the IC50 is the concentration that inhibits the measured activity by half. A high value points to lower potency. Usually inhibition stands for the drop in the measured response relative to a control, in per cent. As for `COCCOc1nc(N2CCCCC2)c2nc(OCCOC)nc(N3CCCCC3)c2n1`, in the experiment with L1210 [1], the IC50 is 4600 nM. The compound also displayed an inhibition at 10 µM with L1210 [2] of 63%. In the experiment on L1210 [3], the inhibition at 1 µM is 20%.
For the compound `Clc1nc(NCc2ccccc2)c2nc(Cl)nc(NCc3ccccc3)c2n1`, the inhibition result with L1210 [4] is “inactive”.
Turning to `OCCN(CCO)c1nc(N2CCCCC2)nc2c(N(CCO)CCO)nc(N3CCCCC3)nc12`, the inhibition at 10 µM in the experiment with L1210 [2] was found to be 74%. Besides, the inhibition at 1 µM in the experiment with L1210 [3] was determined as 34%.
Consider `COc1ccc(CNc2nc(N(CCO)CCO)nc3c(NCc4ccc(OC)cc4)nc(N(CCO)CCO)nc23)cc1`, for which the 50% inhibitory concentration (IC50) in the experiment with L1210 [1] is 250 nM. Moreover, the Reduction in the experiment on L1210 [5] was 29%. This compound also had an inhibition at 10 µM in the experiment on L1210 [2] of 96%. The same compound yielded an inhibition at 1 µM with L1210 [3] of 65%.
As a reminder, the Inhibition is how much of the control response was suppressed. `COc1ccc(CNc2nc(N(CCO)CCO)nc3c(NCc4ccc(OC)c(OC)c4)nc(N(CCO)CCO)nc23)cc1OC`: in the experiment on L1210 [1], inhibition was half-maximal at 270 nM (IC50). For the same compound, in the experiment with L1210 [5], the Reduction worked out at 25%. The Inhibition in the experiment on L1210 [6] turned out to be 53%. Moreover, in the experiment on L1210 [2], the inhibition at 10 µM came to 98%. The compound also had an inhibition at 1 µM in the experiment with L1210 [3] of 73%.
In the experiment with L1210 [1], `OCCOc1nc(N2CCCCC2)c2nc(OCCO)nc(N3CCCCC3)c2n1` showed an IC50 of 6300 nM. Testing at 1 µM with L1210 [3] gave an inhibition of 13%.
The corresponding values for `COc1ccc(CN(C)c2nc(OCCCO)nc3c(N(C)Cc4ccc(OC)c(OC)c4)nc(OCCCO)nc23)cc1OC` are 750 nM and 54%.
As for `COCCN(CCOC)c1nc(N2CCCCC2)c2nc(N(CCOC)CCOC)nc(N3CCCCC3)c2n1`, in the experiment with L1210 [1], half-maximal inhibition (IC50) was put at 2070 nM. Moreover, the Reduction in the experiment with L1210 [5] is given as 50%. In the experiment on L1210 [2], this compound displayed an inhibition at 10 µM of 86%. For the same compound, at 1 µM the inhibition in the experiment with L1210 [3] was 29%.
For the compound `CN(Cc1ccccc1)c1nc(OCCCO)nc2c(N(C)Cc3ccccc3)nc(OCCCO)nc12`, half-maximal inhibition with L1210 [1] (IC50) was put at 1400 nM. Also, at 10 µM the inhibition with L1210 [2] was 77%. This compound displayed an inhibition at 1 µM with L1210 [3] of 52%.
`COc1ccc(CNc2nc(OC[C@@H](C)O)nc3c(NCc4ccc(OC)cc4)nc(OC[C@H](C)O)nc23)cc1` gave an inhibition at 1 µM in the experiment with L1210 [3] of 68%.
In the case of `COc1ccc(CN(C)c2nc(NCC(C)O)nc3c(N(C)Cc4ccc(OC)cc4)nc(NCC(C)O)nc23)cc1` (stereo not given), in the experiment on L1210 [5], the Reduction is on record as 86%. In addition, the Inhibition in the experiment with L1210 [6] was determined as 5%. 1 µM produced 39% inhibition in the experiment on L1210 [3].
The compound `CC(C)Oc1nc(N2CCCCC2)c2nc(OC(C)C)nc(N3CCCCC3)c2n1` displayed an inhibition at 10 µM in the experiment on L1210 [2] of 23%.
In the case of `COc1ccc(CN(C)c2nc(NCC(C)O)nc3c(N(C)Cc4ccc(OC)c(OC)c4)nc(NCC(C)O)nc23)cc1OC` (stereo not given), the Reduction with L1210 [5] is 22%. In the experiment with L1210 [6], the Inhibition was 57%. In addition, testing at 1 µM in the experiment on L1210 [3] gave an inhibition of 73%.
In the experiment with L1210 [1], `COc1ccc(CNc2nc(OCCCO)nc3c(NCc4ccc(OC)cc4)nc(OCCCO)nc23)cc1` had an IC50 of 460 nM. The Reduction with L1210 [5] is recorded as 21%. For the same compound, in the experiment on L1210 [3], the inhibition at 1 µM is 63%.
`CCCOc1nc(N(C)Cc2ccccc2)c2nc(OCCC)nc(N(C)Cc3ccccc3)c2n1`: in the experiment on L1210 [2], the inhibition at 10 µM turned out to be 8%.
Compound `OCCN(CCO)c1nc(N2CCCCC2)c2nc(N(CCO)CCO)nc(N3CCCCC3)c2n1` [DIPYRIDAMOLE] yielded an IC50 in the experiment on L1210 [1] of 340 nM. Moreover, the Reduction in the experiment on L1210 [5] is 87% and 96%.
With `COc1ccc(CNc2nc(OCCO)nc3c(NCc4ccc(OC)c(OC)c4)nc(OCCO)nc23)cc1OC`, the Reduction in the experiment on L1210 [5] was 46%. Besides, the Inhibition in the experiment with L1210 [6] was 30%. This compound also gave an inhibition at 1 µM in the experiment on L1210 [3] of 56%.
`COCCOc1nc(N(C)Cc2ccccc2)c2nc(OCCOC)nc(N(C)Cc3ccccc3)c2n1` displayed an IC50 in the experiment with L1210 [1] of 3800 nM. Also, 10 µM produced 68% inhibition in the experiment with L1210 [2]. In the experiment with L1210 [3], this compound showed an inhibition at 1 µM of 17%.
In turn, `c1ccc(CNc2ncnc3c(NCc4ccccc4)ncnc23)cc1` had an inhibition at 10 µM in the experiment on L1210 [2] of 40%.
In turn, `OCCN(CCO)c1nc(NCc2ccc(Cl)cc2)c2nc(N(CCO)CCO)nc(NCc3ccc(Cl)cc3)c2n1` returned an IC50 in the experiment on L1210 [1] of 1100 nM. Besides, in the experiment with L1210 [2], the inhibition at 10 µM amounted to 92%. Besides, 1 µM produced 53% inhibition with L1210 [3].
With `COCCOc1nc(N(Cc2ccccc2)Cc2ccccc2)c2nc(OCCOC)nc(N(Cc3ccccc3)Cc3ccccc3)c2n1`, at 10 µM the inhibition in the experiment with L1210 [2] was 15%. The compound also yielded an inhibition at 1 µM in the experiment on L1210 [3] of 9%.
As to `CN(Cc1ccccc1)c1nc(OCCO)nc2c(N(C)Cc3ccccc3)nc(OCCO)nc12`, the IC50 in the experiment with L1210 [1] worked out at 800 nM. Moreover, in the experiment on L1210 [5], the Reduction is given as 55%. In addition, the Inhibition in the experiment with L1210 [6] was found to be 22%. In the experiment on L1210 [2], this compound gave an inhibition at 10 µM of 87%. For the same compound, the inhibition at 1 µM in the experiment with L1210 [3] amounted to 49%.
For `OCCN(CCO)c1nc(NCc2ccc3c(c2)OCO3)c2nc(N(CCO)CCO)nc(NCc3ccc4c(c3)OCO4)c2n1`, the Reduction in the experiment on L1210 [5] came to 36%. In addition, the Inhibition in the experiment on L1210 [6] is listed as 47%. In the experiment with L1210 [3], this compound returned an inhibition at 1 µM of 73%.
Compound `COC[C@H](COc1nc(N2CCCCC2)c2nc(OC[C@H](COC)OC)nc(N3CCCCC3)c2n1)OC` registered an inhibition at 10 µM in the experiment on L1210 [2] of 100%.
`CC(O)CNc1nc(NCc2ccccc2)c2nc(NCC(C)O)nc(NCc3ccccc3)c2n1` (stereo not given) displayed an IC50 in the experiment on L1210 [1] of 3000 nM. Moreover, testing at 10 µM in the experiment on L1210 [2] gave an inhibition of 84%. The compound further came in with an inhibition at 1 µM in the experiment with L1210 [3] of 33%.
Regarding `COc1ccc(CN(C)c2nc(NCCO)nc3c(N(C)Cc4ccc(OC)c(OC)c4)nc(NCCO)nc23)cc1OC`, in the experiment with L1210 [2], the inhibition at 10 µM was 84%. The compound also displayed an inhibition at 1 µM with L1210 [3] of 57%.
In the case of `OCCNc1nc(NCc2ccccc2)c2nc(NCCO)nc(NCc3ccccc3)c2n1`, it took 750 nM to reach half-maximal inhibition in the experiment on L1210 [1] (IC50). Besides, the inhibition at 1 µM in the experiment with L1210 [3] worked out at 46%.
Compound `COCCOc1nc(NCc2ccccc2)c2nc(OCCOC)nc(NCc3ccccc3)c2n1` displayed an IC50 with L1210 [1] of 2400 nM. This compound also showed an inhibition at 10 µM with L1210 [2] of 78%. The same compound displayed an inhibition at 1 µM in the experiment with L1210 [3] of 31%.
As to `OCCN(CCO)c1nc(NCc2ccc(C(F)(F)F)cc2)c2nc(N(CCO)CCO)nc(NCc3ccc(C(F)(F)F)cc3)c2n1`, in the experiment on L1210 [2], testing at 10 µM gave an inhibition of 60%. At 1 µM the inhibition in the experiment with L1210 [3] was 32%.
The corresponding values for `OCCCOc1nc(N2CCCCC2)c2nc(OCCCO)nc(N3CCCCC3)c2n1` are 76% and 35%.
For the compound `OCCN(CCO)c1nc(N2CCc3ccccc3C2)c2nc(N(CCO)CCO)nc(N3CCc4ccccc4C3)c2n1`, the IC50 in the experiment with L1210 [1] is 720 nM. The Reduction in the experiment with L1210 [5] is 31%. This compound came in with an inhibition at 10 µM in the experiment on L1210 [2] of 100%. The compound further yielded an inhibition at 1 µM with L1210 [3] of 72%.
Consider `OCCN(CCO)c1nc(N2CCCC(O)C2)c2nc(N(CCO)CCO)nc(N3CCCC(O)C3)c2n1` (stereo not given), for which 2600 nM corresponded to half-maximal inhibition in the experiment with L1210 [1] (IC50). This compound also had an inhibition at 10 µM in the experiment with L1210 [2] of 50%. The inhibition at 1 µM in the experiment with L1210 [3] stood at 28%.
As to `COc1ccc(CNc2nc(OCCCO)nc3c(NCc4ccc(OC)c(OC)c4)nc(OCCCO)nc23)cc1OC`, the Reduction with L1210 [5] worked out at 34%. In addition, the Inhibition in the experiment with L1210 [6] was determined as 47%. The inhibition at 1 µM in the experiment with L1210 [3] was found to be 71%.
In the experiment on L1210 [1], `C[C@H](O)COc1nc(N2CCCCC2)c2nc(OC[C@@H](C)O)nc(N3CCCCC3)c2n1` yielded an IC50 of 900 nM. Also, the Reduction with L1210 [5] is 55%. In addition, in the experiment on L1210 [6], the Inhibition was determined as 20%. For the same compound, at 10 µM the inhibition in the experiment on L1210 [2] was 92%. The inhibition at 1 µM in the experiment on L1210 [3] is 47%.
Consider `CCN(CC)c1nc(N2CCCCC2)c2nc(N(CC)CC)nc(N3CCCCC3)c2n1`, for which the inhibition result in the experiment with L1210 [2] was “inactive”.
Turning to `C[C@H](O)COc1nc(N(C)Cc2ccccc2)c2nc(OC[C@@H](C)O)nc(N(C)Cc3ccccc3)c2n1`, the Reduction in the experiment on L1210 [5] stood at 84%. The Inhibition in the experiment with L1210 [6] turned out to be 9%. The compound also yielded an inhibition at 1 µM with L1210 [3] of 55%.
`CCC(C)COc1nc(N2CCCCC2)c2nc(OCC(C)CC)nc(N3CCCCC3)c2n1` (stereo not given): the inhibition entry with L1210 [2] is “inactive”.

These data come from ChEMBL document CHEMBL1138764, “Resistance-modifying agents. 11.(1) Pyrimido[5,4-d]pyrimidine modulators of antitumor drug activity. Synthesis and structure-activity relationships for nucleoside transport inhibition and binding to alpha1-acid glycoprotein” (J Med Chem, 2004).
